Experimental data taken from publication PMC10826612 (Food Chemistry: X, 2024).

Key:
tyrosinase (TYR) [1] = target: T1, tyrosinase (TYR) (Agaricus bisporus, UniProt C7FF04); assay: Fluorescence quenching titration of TYR; format: binding
HEK-293 cells = assay: CCK-8 cell viability assay; format: cell-based, human; settings: in words
Method in brief: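 Log-phase HEK-293 cells were seeded at 1 × 10^5 cells/well and held at 37 °C for 24 h. They were then exposed for 24 h to test compound at 4, 12, 36 or 108 µM, prepared in PBS. Wells were washed twice with PBS, and medium containing 10 % CCK-8 was added. Absorbance at 450 nm was read after 2 h.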

tyrosinase (TYR) [2] = target: T1, tyrosinase (TYR); assay: UV spectra measurement of TYR with inhibitor; format: binding
tyrosinase (TYR) [3] = target: T1, tyrosinase (TYR); assay: Kinetic analysis of TYR; format: biochemical; settings: Lineweaver-Burk plot
tyrosinase (TYR) [4] = target: T1, tyrosinase (TYR); assay: ANS fluorescence assay; format: binding; settings: 6f 60 µM (533 nm at 0 µM)
tyrosinase (TYR) [5] = target: T1, tyrosinase (TYR); assay: CD spectroscopy of TYR secondary structure; format: binding; settings: molar ratio 1:6

T1 sequence (C7FF04 1-392): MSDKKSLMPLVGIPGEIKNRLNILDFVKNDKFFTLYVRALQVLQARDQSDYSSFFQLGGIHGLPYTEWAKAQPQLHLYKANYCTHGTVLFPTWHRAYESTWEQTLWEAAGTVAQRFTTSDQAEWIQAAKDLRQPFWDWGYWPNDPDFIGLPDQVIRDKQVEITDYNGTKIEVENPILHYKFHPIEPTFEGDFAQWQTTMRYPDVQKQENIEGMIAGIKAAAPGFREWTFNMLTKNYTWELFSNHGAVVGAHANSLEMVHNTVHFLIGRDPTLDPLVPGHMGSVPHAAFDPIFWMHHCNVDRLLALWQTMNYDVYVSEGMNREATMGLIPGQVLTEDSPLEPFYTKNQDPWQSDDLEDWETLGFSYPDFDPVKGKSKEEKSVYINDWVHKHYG

quenching constant Kq (tyrosinase (TYR) [1]; Stern-Volmer plot): 3.95 × 10^12 L/mol S^-1
number of binding sites n (tyrosinase (TYR) [1]; double reciprocal equation): 1.12
mode of action on TYR (quenching type) (tyrosinase (TYR) [1]; multispectral experiments): static quenching
inhibition type (tyrosinase (TYR) [3]): mixed-type inhibitor
maximum emission wavelength of ANS-TYR fluorescence (tyrosinase (TYR) [4]): 500 nm
α-Helix content of TYR (tyrosinase (TYR) [5]): 32.50%
β-Turn content of TYR (tyrosinase (TYR) [5]): 17.20%
β-sheet content of TYR (tyrosinase (TYR) [5]): 17.50%
Structure (SMILES): CCCc1cc(=O)oc2cc(OCc3cc(=O)c(O)co3)ccc12 [Compound 6f]
cytotoxicity (HEK-293 cells): low cytotoxicity
effect on the UV absorption peak of TYR at 280 nm (tyrosinase (TYR) [2]): significantly reduced the absorption peak of TYR at 280 nm
